From ChEMBL document CHEMBL1153422, “N6-Cycloalkyl- and N6-bicycloalkyl-C5'(C2')-modified adenosine derivatives as high-affinity and selective agonists at the human A1 adenosine receptor with antinociceptive effects in mice” (J Med Chem, 2009)
Activity calls are given as the source filed them. The rule behind the calls is not given here.

Tests used:
Adenosine receptor A1 = biological target: T1, Adenosine receptor A1 (Homo sapiens, UniProt P30542); experiment: Displacement of [3H]CCPA from human recombinant adenosine A1 receptor expressed in CHO cells; assay type: cell-based
T1 sequence (P30542 whole entry): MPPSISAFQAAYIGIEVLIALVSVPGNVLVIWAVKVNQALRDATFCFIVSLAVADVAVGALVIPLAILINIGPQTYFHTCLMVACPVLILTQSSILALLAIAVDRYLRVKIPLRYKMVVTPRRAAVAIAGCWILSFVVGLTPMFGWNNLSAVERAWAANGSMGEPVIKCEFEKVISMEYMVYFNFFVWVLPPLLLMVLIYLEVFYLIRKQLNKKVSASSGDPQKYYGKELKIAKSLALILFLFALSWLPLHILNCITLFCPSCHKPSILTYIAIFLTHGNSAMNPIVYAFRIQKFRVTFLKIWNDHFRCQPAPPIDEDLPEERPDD

Adenosine receptor A2a = Adenosine receptor A2a (Homo sapiens, UniProt P29274); experiment: Displacement of [3H]NECA from human recombinant adenosine A2A receptor expressed in CHO cells; assay type: cell-based
Method in brief: (§1)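 Competition binding on membranes from CHO cells stably transfected with individual human adenosine receptor subtypes; radioligands 1 nM [3H]CCPA (A1), 30 nM [3H]NECA (A2A), 1 nM [3H]HEMADO (A3); Ki from nonlinear curve fitting; selectivity as Ki ratio.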

Adenosine receptor A2b = biological target: T2, Adenosine receptor A2b (Homo sapiens, UniProt P29275); experiment: Agonist activity at human adenosine A2B receptor expressed in CHO cells assessed as inhibition of NECA-stimulated adenylyl cyclase activity; assay type: functional, cell-based
T2 sequence (P29275 whole entry): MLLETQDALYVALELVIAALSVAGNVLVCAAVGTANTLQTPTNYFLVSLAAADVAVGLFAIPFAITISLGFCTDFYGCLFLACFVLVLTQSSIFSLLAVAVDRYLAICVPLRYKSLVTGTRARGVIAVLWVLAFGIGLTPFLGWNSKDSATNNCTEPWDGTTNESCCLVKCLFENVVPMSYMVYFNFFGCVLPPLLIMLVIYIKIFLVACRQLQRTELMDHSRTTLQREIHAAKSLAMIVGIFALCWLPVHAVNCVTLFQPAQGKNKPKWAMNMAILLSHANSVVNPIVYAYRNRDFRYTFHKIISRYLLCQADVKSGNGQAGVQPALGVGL
Method in brief: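 Membranes from CHO cells stably expressing human A2B receptor; inhibition of NECA-stimulated adenylyl cyclase activity measured, IC50 converted to Ki; curves fitted by nonlinear regression.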

Adenosine receptor A3 = biological target: T3, Adenosine receptor A3 (Homo sapiens, UniProt P0DMS8); experiment: Displacement of [3H]HEMADO from human recombinant adenosine A3 receptor expressed in CHO cells; assay type: cell-based; method in brief: as §1
T3 sequence (P0DMS8 whole entry): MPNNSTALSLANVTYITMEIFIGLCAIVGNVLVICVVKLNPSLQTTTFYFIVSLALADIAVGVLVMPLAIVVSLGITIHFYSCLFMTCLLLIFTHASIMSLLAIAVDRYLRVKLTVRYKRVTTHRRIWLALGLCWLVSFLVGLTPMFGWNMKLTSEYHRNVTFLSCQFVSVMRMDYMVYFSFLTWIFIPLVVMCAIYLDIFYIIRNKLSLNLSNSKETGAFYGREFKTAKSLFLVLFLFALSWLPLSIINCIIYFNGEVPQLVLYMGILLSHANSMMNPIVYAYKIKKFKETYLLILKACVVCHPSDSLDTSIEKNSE

Homo sapiens = species: Homo sapiens; experiment: Selectivity of Ki for human recombinant adenosine A2A receptor to Ki for human recombinant adenosine A1 receptor; method in brief: as §1
[1] = biological target: Adenosine receptors; A1 & A3 (Homo sapiens) (UniProt P30542+P0DMS8); experiment: Selectivity of Ki for human recombinant adenosine A3 receptor to Ki for human recombinant adenosine A1 receptor; method in brief: as §1
[2] = biological target: T4, Adenosine receptor A1 (Homo sapiens) (UniProt P30542); experiment: Agonist activity human recombinant adenosine A1 receptor expressed in CHO cells assessed as inhibition of forskolin-stimulated adenylyl cyclase activity; assay type: functional, cell-based
T4 sequence (whole entry): T1 sequence (P30542 whole entry)
Method in brief: (§2)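 CHO cells stably transfected with human receptor (A1 or A3); cyclase activity stimulated by 10 µM forskolin taken as 100%; percentage activity remaining after agonist-mediated inhibition reported; means ± SEM of three independent experiments.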

[3] = biological target: T5, Adenosine receptor A3 (Homo sapiens) (UniProt P0DMS8); experiment: Antagonist activity at human recombinant adenosine A3 receptor expressed in CHO cells assessed as inhibition of forskolin-stimulated adenylyl cyclase activity; assay type: functional, cell-based
T5 sequence (whole entry): T3 sequence (P0DMS8 whole entry)

Mus musculus [4] = experiment: Analgesic activity in mouse assessed as reduction of formalin-induced early nociceptive behavior at 2 mg/kg, ip administered 10 mins before formalin challenge measured every 5 mins for 60 mins in presence of adenosine A1 receptor antagonist DPCPX; assay type: functional, organism-based; set-up: dose 2 mg/kg
Method in brief: (§3)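 Mice, n = 8-10 per group, randomly assigned; drug or vehicle (0.9% NaCl) given i.p. 10 min before 1.25% formalin in saline (30 µL) into dorsal hind paw; DPCPX 3 mg/kg i.p. co-administered where stated. Lifting, licking, shaking, flinching timed every 5 min for 60 min; early phase 0-7 min, late 15-60 min; mean ± SEM.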

Mus musculus [5] = experiment: Analgesic activity in mouse assessed as reduction of formalin-induced late nociceptive behavior at 2 mg/kg, ip administered 10 mins before formalin challenge measured every 5 mins for 60 mins in presence of adenosine A1 receptor antagonist DPCPX; assay type: functional, organism-based; set-up: dose 2 mg/kg; method in brief: as §3
[6] = biological target: T5, Adenosine receptor A3 (Homo sapiens); experiment: Agonist activity human recombinant adenosine A3 receptor expressed in CHO cells assessed as inhibition of forskolin-stimulated adenylyl cyclase activity; assay type: functional, cell-based; method in brief: as §2
Mus musculus [7] = experiment: Analgesic activity in ip dosed mouse assessed as reduction of formalin-induced late nociceptive behavior administered 10 mins before formalin challenge measured every 5 mins for 60 mins; assay type: functional, organism-based; method in brief: as §3
[8] = Lipophilicity log P of the compound; assay type: physicochemical; conditions: octanol/water

Chain of Adenosine receptor A2a (P29274 whole entry): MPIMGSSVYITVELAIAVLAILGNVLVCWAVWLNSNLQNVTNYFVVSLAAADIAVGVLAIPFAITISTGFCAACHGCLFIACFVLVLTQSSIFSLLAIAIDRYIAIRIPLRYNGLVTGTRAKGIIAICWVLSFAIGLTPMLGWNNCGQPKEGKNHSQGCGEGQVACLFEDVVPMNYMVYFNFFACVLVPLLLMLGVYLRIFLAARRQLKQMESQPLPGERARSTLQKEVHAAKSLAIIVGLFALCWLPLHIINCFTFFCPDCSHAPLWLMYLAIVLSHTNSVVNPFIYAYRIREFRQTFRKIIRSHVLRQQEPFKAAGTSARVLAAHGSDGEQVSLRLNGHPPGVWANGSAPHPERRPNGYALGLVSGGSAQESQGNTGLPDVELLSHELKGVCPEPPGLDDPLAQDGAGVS

Compound	Ki (Adenosine receptor A1) [nM]	Ki (Adenosine receptor A2a) [µM]	Ki (Adenosine receptor A2b) [µM]	Ki (Adenosine receptor A3) [nM]	Ratio Ki (Homo sapiens)	Ratio Ki [1]	Activity [2]	Activity [6]	Activity [3]	Activity (Mus musculus [4])	Activity (Mus musculus [5])	Activity (Mus musculus [7])	logP [8]
C[C@@]1(O)[C@H](O)[C@@H](CCl)O[C@H]1n1cnc2c(NC3CCCC3)nc(Cl)nc21	12.8	16.2	> 10	3030	1770	237							
C[C@@]1(O)[C@H](O)[C@@H](CSc2ccccc2F)O[C@H]1n1cnc2c(NC3CCCC3)nc(Cl)nc21	2150	> 100	> 10	1150	> 47	0.5							
C[C@@]1(O)[C@H](O)[C@@H](CCl)O[C@H]1n1cnc2c(NC3CCCC3)ncnc21	28.4	> 100	> 10	6740	> 3520	237							
CCCn1c(=O)c2[nH]c(C3CCCC3)nc2n(CCC)c1=O										inactive	inactive		
OC[C@H]1O[C@@H](n2cnc3c(NC4CCCC4)ncnc32)[C@H](O)[C@@H]1O								Active					
O[C@@H]1[C@H](O)[C@@H](CCl)O[C@H]1n1cnc2c(NC3CC4CCC3C4)ncnc21 (mixture of isomers)		1.34	2.74	1290			Active		Active			Dose-dependent effect	1.04
OC[C@H]1O[C@@H](n2cnc3c(NC4CC5CCC4C5)ncnc32)[C@H](O)[C@@H]1O (mixture of isomers)	0.54	1.27	4.93	101	2350	187	Active	Active					-0.14
C[C@@]1(O)[C@H](O)[C@@H](CCl)O[C@H]1n1cnc2c(NC3CC4CCC3C4)nc(Cl)nc21 (mixture of isomers)	9.16	31.6	> 10	5900	3450	644							
C[C@@]1(O)[C@H](O)[C@@H](CO)O[C@H]1n1cnc2c(NC3CC4CCC3C4)ncnc21 (mixture of isomers)	4.09	8.78	> 10	2520	2150	616	Active						

Further lines, with some results ahead:

Ki (Adenosine receptor A1) [nM]	Ki (Adenosine receptor A2a) [µM]	Ki (Adenosine receptor A2b) [µM]	Ki (Adenosine receptor A3) [nM]	Ratio Ki (Homo sapiens)	Ratio Ki [1]	Activity [2]	Activity [6]	Compound	Activity [3]	Activity (Mus musculus [4])	Activity (Mus musculus [5])	Activity (Mus musculus [7])	logP [8]
0.59	0.837	3.21	376	1470	637	Active		O[C@@H]1[C@H](O)[C@@H](CCl)O[C@H]1n1cnc2c(NC3CCCC3)ncnc21	Active				
1.56	2.16	4.83	417	1380	267	Active		O[C@@H]1[C@H](O)[C@@H](CCl)O[C@H]1n1cnc2c(NC3CCCC3)nc(Cl)nc21					
64.7	5.17	> 10	296	80	5			O[C@@H]1[C@H](O)[C@@H](CSc2ccccc2F)O[C@H]1n1cnc2c(NC3CCCC3)ncnc21					
258	2.19	> 10	479	8	2			O[C@@H]1[C@H](O)[C@@H](CSc2ccccc2F)O[C@H]1n1cnc2c(NC3CCCC3)nc(Cl)nc21					
250	18.9	> 10	746	76	3			O[C@@H]1[C@H](O)[C@@H](CSc2ccccc2F)O[C@H]1n1cnc2c(NC3CCOC3)ncnc21 (some centres not stated)					
1680	> 100	> 10	1440	> 60	0.9			C[C@@]1(O)[C@H](O)[C@@H](CSc2ccccc2F)O[C@H]1n1cnc2c(NC3CCCC3)ncnc21					
9.13	24	> 10	11600	2630	1270			C[C@@]1(O)[C@H](O)[C@@H](CCl)O[C@H]1n1cnc2c(NC3CC4CCC3C4)ncnc21 (mixture of isomers)					
1060	> 100	> 10	3480	> 94	3			C[C@@]1(O)[C@H](O)[C@@H](CSc2ccccc2F)O[C@H]1n1cnc2c(NC3CC4CCC3C4)ncnc21 (mixture of isomers)					
2970	> 100	> 10	4350	> 34	1.5			C[C@@]1(O)[C@H](O)[C@@H](CSc2ccccc2F)O[C@H]1n1cnc2c(NC3CC4CCC3C4)nc(Cl)nc21 (mixture of isomers)					
6.96	11.8	> 10	4490	1700	645			C[C@@]1(O)[C@H](O)[C@@H](CO)O[C@H]1n1cnc2c(NC3CC4CCC3C4)nc(Cl)nc21 (mixture of isomers)					
0.71	0.797	> 10	129	1120	182	Active		OC[C@H]1O[C@@H](n2cnc3c(NC4CC5CCC4C5)nc(Cl)nc32)[C@H](O)[C@@H]1O (mixture of isomers)					
1.61	2.05	> 10	1410	1270	875	Active		O[C@@H]1[C@H](O)[C@@H](CCl)O[C@H]1n1cnc2c(NC3CC4CCC3C4)nc(Cl)nc21 (mixture of isomers)					
